Assay results from ChEMBL document CHEMBL1268946, “Discovery of 2-substituted benzoxazole carboxamides as 5-HT3 receptor antagonists” (Bioorg Med Chem Lett, 2010).
pIC50, pKi: −log10 of the molar value. The source made the active and inactive calls. The calls are words filed in the database; no cut-off is given here.

How the values were obtained:
[1] = system: Mus musculus; test: Cardioprotective effect in po dosed mouse assessed as inhibition of 5-HT-induced bradycardia administered 1 hr prior to 5-HT challenge; assay type: functional
How it was run: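 Murine von Bezold–Jarisch reflex assay. Test agents were given orally 1 h before a 0.1 mg/kg 5-HT challenge. Read-out was block of 5-HT-induced transient bradycardia.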

[2] = Intrinsic clearance in human liver microsomes; assay type: ADME, Microsome
[3] = Bioavailability in rat at 10 mg/kg, po or 1 mg/kg, iv; assay type: ADME, organism-based; details: in vivo
[4] = molecular target: T1, 5-hydroxytryptamine receptor 3A (Homo sapiens, UniProt P46098); test: Binding affinity to human HT3A receptor
T1 sequence (P46098 whole entry): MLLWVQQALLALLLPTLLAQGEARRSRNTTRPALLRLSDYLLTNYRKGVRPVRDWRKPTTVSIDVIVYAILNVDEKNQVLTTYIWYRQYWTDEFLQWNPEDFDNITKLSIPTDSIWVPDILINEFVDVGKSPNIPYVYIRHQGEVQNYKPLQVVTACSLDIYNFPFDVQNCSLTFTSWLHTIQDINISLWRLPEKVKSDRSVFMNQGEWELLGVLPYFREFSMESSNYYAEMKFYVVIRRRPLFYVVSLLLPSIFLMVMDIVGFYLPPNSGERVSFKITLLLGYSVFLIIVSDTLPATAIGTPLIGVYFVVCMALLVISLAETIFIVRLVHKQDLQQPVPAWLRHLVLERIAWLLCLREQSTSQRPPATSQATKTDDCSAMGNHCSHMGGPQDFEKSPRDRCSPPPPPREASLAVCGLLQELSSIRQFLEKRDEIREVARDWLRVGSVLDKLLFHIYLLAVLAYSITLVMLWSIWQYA

[5] = Inhibition of human CYP450; assay type: ADME
[6] = molecular target: Cytochrome P450 3A4 (Homo sapiens, UniProt P08684); test: Inhibition of human CYP3A4; assay type: ADME
[7] = molecular target: Voltage-gated inwardly rectifying potassium channel KCNH2 (Homo sapiens, UniProt Q12809); test: Inhibition of human ERG expressed in HEK cells by patch clamp technique
[8] = species on record: Mus musculus; details: 0.56 mg/kg
[9] = species on record: Homo sapiens; test: Inhibition of human nicotinic acetylcholine receptor at 1 uM
How it was run: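 Single-concentration screen at 1 µM within a 68-membered off-target receptor panel; inhibition above 50% counted as significant.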

[10] = molecular target: Cytochrome P450 2C19 (Homo sapiens, UniProt P33261); test: Inhibition of human CYP2C19; assay type: ADME
[11] = species on record: Mus musculus; details: 1.9 mg/kg

Chain of Voltage-gated inwardly rectifying potassium channel KCNH2 (Q12809 whole entry): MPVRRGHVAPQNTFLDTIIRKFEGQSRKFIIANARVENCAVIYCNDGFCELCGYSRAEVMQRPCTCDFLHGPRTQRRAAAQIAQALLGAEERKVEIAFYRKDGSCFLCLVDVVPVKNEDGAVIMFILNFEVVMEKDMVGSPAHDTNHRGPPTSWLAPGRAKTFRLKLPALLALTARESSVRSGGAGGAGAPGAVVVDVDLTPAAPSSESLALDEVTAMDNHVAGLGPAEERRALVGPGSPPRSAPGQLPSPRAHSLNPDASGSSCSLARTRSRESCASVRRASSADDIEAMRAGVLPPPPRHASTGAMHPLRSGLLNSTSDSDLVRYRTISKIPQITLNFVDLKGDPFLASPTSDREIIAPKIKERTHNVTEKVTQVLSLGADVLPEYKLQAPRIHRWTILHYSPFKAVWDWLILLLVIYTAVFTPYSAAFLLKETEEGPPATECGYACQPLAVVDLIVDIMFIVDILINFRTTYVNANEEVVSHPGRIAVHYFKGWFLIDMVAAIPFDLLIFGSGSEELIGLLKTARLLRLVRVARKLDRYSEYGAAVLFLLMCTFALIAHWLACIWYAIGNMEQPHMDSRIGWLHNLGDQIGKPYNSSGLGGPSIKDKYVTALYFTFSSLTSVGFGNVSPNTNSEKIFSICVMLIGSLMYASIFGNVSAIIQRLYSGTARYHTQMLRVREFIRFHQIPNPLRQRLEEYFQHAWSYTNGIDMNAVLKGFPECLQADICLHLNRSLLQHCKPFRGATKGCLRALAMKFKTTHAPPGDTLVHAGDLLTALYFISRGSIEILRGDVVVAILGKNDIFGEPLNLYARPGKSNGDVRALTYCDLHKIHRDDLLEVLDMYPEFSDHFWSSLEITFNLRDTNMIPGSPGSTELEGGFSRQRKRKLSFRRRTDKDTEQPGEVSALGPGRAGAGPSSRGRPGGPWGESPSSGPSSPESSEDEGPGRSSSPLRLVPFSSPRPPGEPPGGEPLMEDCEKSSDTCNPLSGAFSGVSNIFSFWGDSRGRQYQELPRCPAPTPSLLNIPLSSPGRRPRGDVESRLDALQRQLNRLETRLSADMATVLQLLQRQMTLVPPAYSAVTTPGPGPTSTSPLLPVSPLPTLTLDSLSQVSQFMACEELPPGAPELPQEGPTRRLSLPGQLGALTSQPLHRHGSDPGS
Chain of Cytochrome P450 3A4 (P08684 whole entry): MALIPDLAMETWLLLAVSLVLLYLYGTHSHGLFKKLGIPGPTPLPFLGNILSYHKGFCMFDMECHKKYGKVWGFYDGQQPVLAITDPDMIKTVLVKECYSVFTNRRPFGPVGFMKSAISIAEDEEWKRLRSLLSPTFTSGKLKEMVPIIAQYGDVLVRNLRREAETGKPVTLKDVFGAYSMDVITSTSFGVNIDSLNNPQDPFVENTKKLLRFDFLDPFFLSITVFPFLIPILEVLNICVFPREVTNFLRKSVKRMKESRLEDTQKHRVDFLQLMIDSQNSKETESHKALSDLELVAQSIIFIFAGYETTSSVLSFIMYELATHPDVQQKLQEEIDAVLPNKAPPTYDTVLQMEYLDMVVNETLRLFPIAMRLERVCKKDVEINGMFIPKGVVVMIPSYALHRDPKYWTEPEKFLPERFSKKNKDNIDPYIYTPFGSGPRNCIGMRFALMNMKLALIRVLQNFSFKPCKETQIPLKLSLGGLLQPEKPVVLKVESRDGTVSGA
Chain of Cytochrome P450 2C19 (P33261 whole entry): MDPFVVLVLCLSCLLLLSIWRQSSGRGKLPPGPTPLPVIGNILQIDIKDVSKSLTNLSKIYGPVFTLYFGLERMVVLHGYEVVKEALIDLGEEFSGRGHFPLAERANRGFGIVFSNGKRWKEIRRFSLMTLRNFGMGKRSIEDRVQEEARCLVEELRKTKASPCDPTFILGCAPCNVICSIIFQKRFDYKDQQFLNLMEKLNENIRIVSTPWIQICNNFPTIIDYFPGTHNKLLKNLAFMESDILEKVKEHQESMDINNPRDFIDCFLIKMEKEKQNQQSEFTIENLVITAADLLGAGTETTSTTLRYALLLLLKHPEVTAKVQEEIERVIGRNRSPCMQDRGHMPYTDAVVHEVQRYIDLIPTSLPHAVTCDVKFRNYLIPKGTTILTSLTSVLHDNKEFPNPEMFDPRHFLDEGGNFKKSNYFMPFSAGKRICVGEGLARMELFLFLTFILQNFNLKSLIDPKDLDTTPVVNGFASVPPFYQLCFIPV

Structure (SMILES) | microsomal CLint [2] [µL/min/mg] | pKi [4] | also measured
Cc1[nH]cnc1CN1CCc2c(c3ccccc3n2C)C1=O [ALOSETRON] | 3 | – | ED50 [1]: 0.02 mg/kg; bioavailability [3]: 100%
CN1[C@@H]2CCC[C@H]1C[C@H](NC(=O)c1cccc3oc(-c4ccc(Cl)cc4)nc13)C2 | – | 7.74 | –
CN1[C@@H]2CCC[C@H]1C[C@H](NC(=O)c1cccc3oc(-c4ccc(F)cc4)nc13)C2 | – | 7.79 | –
Nc1nc2c(C(=O)N[C@@H]3CN4CCC3CC4)cccc2o1 | < 2 | 7.86 | ED50 [1]: 1.08 mg/kg; pIC50 [5]: < 4.00
COc1ccc(-c2nc3c(C(=O)N[C@@H]4C[C@H]5CCC[C@@H](C4)N5C)cccc3o2)cc1 | – | 7.73 | –
COc1ccccc1-c1nc2c(C(=O)N[C@@H]3CN4CCC3CC4)cccc2o1 | 10.1 | 7.33 | pIC50 [6]: < 4.30; pIC50 [7]: 6.70; bioavailability [3]: 100%
C[C@H]1COC[C@H](C)N1c1nc2c(C(=O)N[C@@H]3C[C@H]4CCC[C@@H](C3)N4C)cccc2o1 | – | 9.22 | –
O=C(N[C@@H]1CN2CCC1CC2)c1cccc2oc(C3CC3)nc12 | 4.5 | 7.49 | pIC50 [6]: < 4.00; pIC50 [7]: 6.15; bioavailability [3]: 13%
Cc1nccn1CC1CCc2c(c3ccccc3n2C)C1=O (stereo not given) [ONDANSETRON] | 5.8 | – | ED50 [1]: 0.54 mg/kg; bioavailability [3]: 21%
COc1ccc(-c2nc3cccc(C(=O)N[C@@H]4C[C@H]5CCC[C@@H](C4)N5C)c3o2)cc1 | – | 7.23 | –
Nc1nc2c(C(=O)N[C@@H]3CN4CCC3CC4)cc(Cl)cc2o1 | 3 | 8.33 | ED50 [1]: 0.4 mg/kg; pIC50 [7]: 5.32; pIC50 [5]: < 4.52; inhibition [8]: Active
CCNc1nc2c(C(=O)N[C@@H]3CN4CCC3CC4)cccc2o1 | – | 7.44 | –
O=C(N[C@@H]1CN2CCC1CC2)c1cccc2oc(N3CCOCC3)nc12 | 0.6 | – | pIC50 [6]: < 4.00; pIC50 [7]: 5.49; bioavailability [3]: 100%
CN1[C@@H]2CCC[C@H]1C[C@H](NC(=O)c1cccc3oc(N4CCOCC4)nc13)C2 | 1 | 7.40 | pIC50 [6]: < 4.30; pIC50 [7]: 5.85; bioavailability [3]: 35%; inhibition [9]: > 50%
CN1[C@@H]2CCC[C@H]1C[C@H](NC(=O)c1cccc3nc(-c4ccccc4)oc13)C2 | – | 7.39 | –
CNc1nc2c(C(=O)N[C@@H]3CN4CCC3CC4)cccc2o1 | – | 7.44 | –
CC[C@H]1COC[C@H](C)N1c1nc2c(C(=O)N[C@@H]3C[C@H]4CCC[C@@H](C3)N4C)cccc2o1 | – | 9.00 | –
COc1ccccc1-c1nc2c(C(=O)N[C@@H]3C[C@H]4CCC[C@@H](C3)N4C)cccc2o1 | 2.8 | 7.83 | pIC50 [6]: 5.96; pIC50 [7]: 6.40; bioavailability [3]: 44%

Structure (SMILES) | microsomal CLint [2] [µL/min/mg] | pKi [4] | also measured
CC(C)N(C)c1nc2c(C(=O)N[C@@H]3CN4CCC3CC4)cccc2o1 | – | 7.18 | –
CC(C)[C@H]1COCCN1c1nc2c(C(=O)N[C@@H]3C[C@H]4CCC[C@@H](C3)N4C)cccc2o1 | – | 8.30 | –
CN1[C@@H]2CCC[C@H]1C[C@H](NC(=O)c1cccc3oc(-c4ccccc4)nc13)C2 | – | 7.82 | –
CN1[C@@H]2CCC[C@H]1C[C@H](NC(=O)c1cccc3oc(N4CCNCC4)nc13)C2 | – | 7.14 | –
C[C@H]1CNCCN1c1nc2c(C(=O)N[C@@H]3C[C@H]4CCC[C@@H](C3)N4C)cccc2o1 | – | 7.78 | –
C[C@H]1CNC[C@H](C)N1c1nc2c(C(=O)N[C@@H]3C[C@H]4CCC[C@@H](C3)N4C)cccc2o1 | < 2 | 8.62 | ED50 [1]: 0.85 mg/kg; pIC50 [7]: 5.19; pIC50 [10]: 5.85; inhibition [11]: Active
CC(C)C[C@H]1COCCN1c1nc2c(C(=O)N[C@@H]3C[C@H]4CCC[C@@H](C3)N4C)cccc2o1 | – | 8.46 | –
CN1[C@@H]2CCC[C@H]1C[C@H](NC(=O)c1cccc3oc(C4CC4)nc13)C2 | 23.5 | 8.08 | pIC50 [6]: < 4.30; bioavailability [3]: 32%
CN1[C@@H]2CCC[C@H]1C[C@H](NC(=O)c1cccc3oc(N4CCOC[C@@H]4C(C)(C)C)nc13)C2 | – | 8.70 | –
CCN(CC)c1nc2c(C(=O)N[C@@H]3CN4CCC3CC4)cccc2o1 | – | 7.91 | –
CN1[C@@H]2CCC[C@H]1C[C@H](NC(=O)c1cccc3nc(-c4ccc(F)cc4)oc13)C2 | – | 7.02 | –
C[C@@H]1CNC[C@H](C)N1c1nc2c(C(=O)N[C@@H]3C[C@H]4CCC[C@@H](C3)N4C)cccc2o1 | – | 7.43 | –
C[C@@H]1CN(c2nc3c(C(=O)N[C@@H]4C[C@H]5CCC[C@@H](C4)N5C)cccc3o2)C[C@H](C)O1 | – | 7.45 | –
CN1[C@@H]2CCC[C@H]1C[C@H](NC(=O)c1cccc3nc(-c4ccc(Cl)cc4)oc13)C2 | – | 7.13 | –
CCC[C@H]1COCCN1c1nc2c(C(=O)N[C@@H]3C[C@H]4CCC[C@@H](C3)N4C)cccc2o1 | – | 8.41 | –
CC[C@H]1COCCN1c1nc2c(C(=O)N[C@@H]3C[C@H]4CCC[C@@H](C3)N4C)cccc2o1 | – | 8.34 | –
C[C@@H]1CNC[C@@H](C)N1c1nc2c(C(=O)N[C@@H]3C[C@H]4CCC[C@@H](C3)N4C)cccc2o1 | – | 7.23 | –
